Calls of active or inactive are those of the source. The calls are words filed in the database; no cut-off is given here.
How the values were obtained:
[1] = biological target: T1, Cystic fibrosis transmembrane conductance regulator (Homo sapiens, UniProt P13569, F508DEL); assay: Corrector activity at CFTR F508-del mutant (unknown origin) expressed in human CFBE41o cells harboring HS-YFP preincubated for 24 hrs followed by forskolin/genistein stimulation for 30 mins by fluorescence assay; assay type: cell-based
[2] = test system: Cystic fibrosis transmembrane conductance regulator (Homo sapiens), P13569 [F508del]; assay: Potentiator activity at CFTR F508-del mutant (unknown origin) expressed in human CFBE41o cells harboring HS-YFP assessed as increase in forskolin-stimulated aninon permeability up to 25 uM after 30 mins by fluorescence assay; assay type: cell-based
In short: (§1)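 F508del-CFTR/HS-YFP CFBE41o- cells were rescued by 24 h incubation at 27 °C, then exposed 30 min to forskolin (20 μM) plus test compound in PBS. Iodide added to final 100 mM; HS-YFP quenching rate (initial slope dF/dt) from exponential fit of final 10 s, normalized to initial background-subtracted fluorescence; compared with forskolin alone.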

[3] = test system: Cystic fibrosis transmembrane conductance regulator (Homo sapiens), P13569 [F508del]; assay: Synergistic corrector activity at CFTR F508-del mutant (unknown origin) expressed in human CFBE41o cells harboring HS-YFP preincubated for 24 hrs followed by forskolin/genistein stimulation for 30 mins in presence of VX-809 by fluorescence assay; assay type: cell-based
In short: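 CFBE41o- cells co-expressing F508del-CFTR and HS-YFP treated 24 h with compound (2, 10 or 25 μM) together with VX-809 (1 μM), then stimulated 30 min at 37 °C with forskolin (20 μM) and genistein (50 μM). Iodide influx (final 100 mM) measured as HS-YFP quenching rate.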

[4] = biological target: T1, Cystic fibrosis transmembrane conductance regulator; assay: Corrector activity at CFTR F508-del mutant (unknown origin)
In short: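 CFBE41o- bronchial cells stably co-expressing F508del-CFTR and HS-YFP, 50,000 cells/well, 24 h at 37 °C, then 24 h with compound at different concentrations; 30 min stimulation at 37 °C with forskolin (20 μM) plus genistein (50 μM) in PBS. Iodide injection (final 100 mM), initial quenching slope from exponential fit; EC50 from Hill equation fits.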

[5] = biological target: T1, Cystic fibrosis transmembrane conductance regulator; assay: Potentiator activity at CFTR F508-del mutant (unknown origin); in short: as §1
[6] = test system: Cystic fibrosis transmembrane conductance regulator (Homo sapiens), P13569 [F508del]; assay: Potentiator activity at CFTR F508-del mutant (unknown origin) expressed in human CFBE41o cells harboring HS-YFP assessed as increase in forskolin-stimulated aninon permeability at 25 uM after 30 mins by fluorescence assay; assay type: cell-based; in short: as §1

T1 sequence (P13569 as listed by the source): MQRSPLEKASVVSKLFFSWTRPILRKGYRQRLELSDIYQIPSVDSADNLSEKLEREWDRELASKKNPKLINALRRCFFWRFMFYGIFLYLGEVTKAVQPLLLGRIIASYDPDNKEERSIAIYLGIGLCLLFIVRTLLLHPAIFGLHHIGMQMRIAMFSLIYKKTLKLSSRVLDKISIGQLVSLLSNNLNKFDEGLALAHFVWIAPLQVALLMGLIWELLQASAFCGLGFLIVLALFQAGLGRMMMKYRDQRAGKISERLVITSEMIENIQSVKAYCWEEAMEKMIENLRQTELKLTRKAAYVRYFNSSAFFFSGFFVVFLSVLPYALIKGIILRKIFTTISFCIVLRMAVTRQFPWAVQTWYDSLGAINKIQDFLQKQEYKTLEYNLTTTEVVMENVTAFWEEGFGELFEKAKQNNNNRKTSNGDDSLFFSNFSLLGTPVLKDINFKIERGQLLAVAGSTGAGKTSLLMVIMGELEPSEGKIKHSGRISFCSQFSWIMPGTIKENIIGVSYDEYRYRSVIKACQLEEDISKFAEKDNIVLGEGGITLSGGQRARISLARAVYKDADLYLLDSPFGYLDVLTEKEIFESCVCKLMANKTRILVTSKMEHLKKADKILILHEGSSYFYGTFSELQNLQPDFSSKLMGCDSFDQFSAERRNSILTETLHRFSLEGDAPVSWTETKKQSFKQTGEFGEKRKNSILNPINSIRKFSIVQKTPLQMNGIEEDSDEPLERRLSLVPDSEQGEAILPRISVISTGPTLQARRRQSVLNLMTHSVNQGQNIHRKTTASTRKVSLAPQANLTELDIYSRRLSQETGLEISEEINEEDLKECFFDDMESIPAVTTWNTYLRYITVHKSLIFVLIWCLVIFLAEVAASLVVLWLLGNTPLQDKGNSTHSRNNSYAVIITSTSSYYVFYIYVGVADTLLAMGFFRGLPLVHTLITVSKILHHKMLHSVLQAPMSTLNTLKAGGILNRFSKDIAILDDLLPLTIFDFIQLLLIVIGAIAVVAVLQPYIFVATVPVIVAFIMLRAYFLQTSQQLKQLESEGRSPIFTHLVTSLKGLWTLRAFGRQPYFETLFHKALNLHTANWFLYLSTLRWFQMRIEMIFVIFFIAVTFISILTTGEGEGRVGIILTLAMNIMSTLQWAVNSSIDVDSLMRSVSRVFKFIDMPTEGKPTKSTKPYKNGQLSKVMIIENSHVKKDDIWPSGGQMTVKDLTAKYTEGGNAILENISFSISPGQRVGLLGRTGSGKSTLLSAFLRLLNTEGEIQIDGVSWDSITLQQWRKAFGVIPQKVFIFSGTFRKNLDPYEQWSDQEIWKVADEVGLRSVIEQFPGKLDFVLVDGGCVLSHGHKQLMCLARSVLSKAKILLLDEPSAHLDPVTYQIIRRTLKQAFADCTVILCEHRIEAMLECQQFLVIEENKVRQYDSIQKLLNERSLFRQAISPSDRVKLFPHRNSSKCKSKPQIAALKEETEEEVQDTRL
Sequence of Cystic fibrosis transmembrane conductance regulator (Homo sapiens), P13569 [F508del] (P13569 as listed by the source): as above

| Compound | EC50 ([1]; read-out: pEC50 (converted)) [µM] | Activity [2] | Activity [3] | EC50 ([1]; read-out: EC50) [µM] | further results |
| --- | --- | --- | --- | --- | --- |
| NC(=O)C1CCN(c2nc(-c3cccnc3)nc3c2CN(Cc2ccccc2)CC3)CC1 | > 100 | – | – | – | – |
| Cc1cc(C)c2cc(C#N)c(NCCNC(=O)c3ccccn3)nc2c1 | > 100 | – | – | – | – |
| O=C(c1ccccc1)c1sc(NC(=O)C2(c3ccc4c(c3)OCO4)CC2)nc1-c1ccccc1 | – | inactive | inactive | 0.087 | – |
| Cc1sc(NC(=O)C2(c3ccc4c(c3)OCO4)CC2)nc1-c1ccc(F)cc1 | – | inactive | inactive | 0.9 | – |
| CN(C)CCN1CCN(c2nc(-c3ccccn3)nc3c2CN(Cc2ccc(F)cc2)CC3)CC1 | 100 | – | – | – | – |
| COc1ccc(NC(=O)n2nc(-c3sc(NC(=O)C(C)(C)C)nc3C)cc2Cc2cc(Cl)ccc2OC)cc1 | 1 | – | – | – | – |
| CN(C)CCN1CCN(c2nc(-c3ccncc3)nc3c2CN(Cc2ccccc2)CC3)CC1 | 100 | – | – | – | – |
| O=C(Nc1nc(-c2ccc(O)cc2)cs1)C1(c2ccc3c(c2)OCO3)CC1 | – | inactive | inactive | 1.8 | – |
| CN(C)CCN1CCN(c2nc(-c3ccccn3)nc3c2CN(S(=O)(=O)c2ccccc2)CC3)CC1 | 100 | – | – | – | – |
| Cc1cc(C)c2cc(C#N)c(N3CCN(C(=O)c4ccccn4)CC3)nc2c1 | 100 | – | – | – | – |
| CCOC(=O)n1nc(-c2sc(NC(=O)C(C)(C)C)nc2C)cc1Cc1ccccc1 | 8.51 | – | – | – | – |
| COc1ccc(C(=O)N2CCN(c3nc4cc(C)cc(C)c4cc3C#N)CC2)cc1 | 100 | – | – | – | – |
| CCOC(=O)c1sc(NC(=O)C2(c3ccc4c(c3)OCO4)CC2)nc1-c1ccc(Br)cc1 | – | inactive | inactive | 0.3 | – |
| O=C(Nc1nc(-c2ccc(Br)cc2)cs1)C1(c2ccc3c(c2)OCO3)CC1 | – | inactive | inactive | 4.9 | – |
| Cc1cc(C)c2cc(C#N)c(N3CCN(C(=O)c4ccncc4)CC3)nc2c1 | 100 | – | – | – | – |
| CSc1cccc(NC(=O)C2(c3ccc4c(c3)OCO4)CC2)c1 | – | inactive | inactive | 8 | – |
| C=CCc1cc(-c2sc(NC(=O)C(C)(C)C)nc2C)nn1C(=O)Nc1ccc(OC)cc1 | 0.933 | – | – | – | – |
| Cc1sc(NC(=O)C2(c3ccc4c(c3)OCO4)CC2)nc1-c1ccc(Cl)cc1 | – | inactive | inactive | 2.9 | – |
| COc1ccc(Cl)cc1Cc1cc(-c2sc(NC(=O)C(C)(C)C)nc2C)nn1C(=O)NCCO | 3.02 | – | – | – | – |
| O=C(Nc1nc(-c2cccc(F)c2)cs1)C1(c2ccc3c(c2)OCO3)CC1 | – | inactive | inactive | 2.1 | – |

| Compound | EC50 ([1]; read-out: pEC50 (converted)) [µM] | Activity [2] | Activity [3] | EC50 ([1]; read-out: EC50) [µM] | further results |
| --- | --- | --- | --- | --- | --- |
| O=C(Nc1ncc(Cc2ccccc2Cl)s1)C(c1ccccc1)c1ccccc1 | – | – | – | – | EC50 [4]: 16 µM; EC50 [5]: 7.9 µM |
| CC(=O)NCCCNc1nc(-c2ccccn2)nc2c1CN(Cc1ccc(F)cc1)CC2 | 0.2 | – | – | – | – |
| O=C(Nc1nc(-c2ccc(I)cc2)cs1)C1(c2ccc3c(c2)OCO3)CC1 | – | inactive | inactive | 1.2 | – |
| COc1ccc(Cl)cc1Cc1cc(-c2sc(NC(=O)C(C)(C)C)nc2C)nn1C(=O)N1CCOCC1 | 1 | – | – | – | – |
| Cc1cc(C)c2cc(C#N)c(NCCCNC(=O)c3ccncc3)nc2c1 | 13.2 | – | – | – | – |
| COc1ccccc1C(=O)NCCCNc1nc2cc(C)cc(C)c2cc1C#N | > 100 | – | – | – | – |
| CN(C)CCN1CCN(c2nc(-c3cccnc3)nc3c2CN(Cc2ccccc2)CC3)CC1 | > 100 | – | – | – | – |
| COc1ccccc1C(=O)N1CCN(c2nc3cc(C)cc(C)c3cc2C#N)CC1 | 100 | – | – | – | – |
| Cc1sc(NC(=O)C2(c3ccc4c(c3)OCO4)CC2)nc1-c1ccc(O)cc1 | – | inactive | inactive | 3.9 | – |
| CCOC(=O)c1sc(NC(=O)C2(c3ccc4c(c3)OCO4)CC2)nc1-c1ccc(Cl)cc1 | – | inactive | inactive | 0.9 | – |
| O=C(Nc1nc(-c2cccc(Cl)c2)cs1)C1(c2ccc3c(c2)OC(F)(F)O3)CC1 | – | inactive | inactive | – | – |
| Cc1cc(C)c2cc(C#N)c(NCCCNC(=O)c3ccccn3)nc2c1 | 100 | – | – | – | – |
| Fc1ccc(CN2CCc3nc(-c4ccccn4)nc(NCCCN4CCCC4)c3C2)cc1 | 0.2 | – | – | – | – |
| COc1ccc(CN2CCc3nc(-c4ccccn4)nc(N4CCN(CCN(C)C)CC4)c3C2)cc1 | 100 | – | – | – | – |
| CCOC(=O)c1sc(NC(=O)C2(c3ccc4c(c3)OCO4)CC2)nc1-c1cccc(Cl)c1 | – | inactive | inactive | 0.55 | – |
| NC(=O)CN1CCN(c2nc(-c3cccnc3)nc3c2CN(Cc2ccccc2)CC3)CC1 | 100 | – | – | – | – |
| COc1cccc(C(=O)NCCNc2nc3cc(C)cc(C)c3cc2C#N)c1 | – | – | – | – | EC50 [4]: 1.5 µM; EC50 [5]: 5.9 µM |
| O=C(O)c1ccc(-c2csc(NC(=O)C3(c4ccc5c(c4)OCO5)CC3)n2)cc1 | > 5.01 | inactive | inactive | > 5 | – |
| Cc1sc(NC(=O)C2(c3ccc4c(c3)OCO4)CC2)nc1-c1ccc(Br)cc1 | – | inactive | inactive | 1.9 | – |

More lines, main results first:

| EC50 ([1]; read-out: pEC50 (converted)) [µM] | Activity [2] | Activity [3] | EC50 ([1]; read-out: EC50) [µM] | Compound | further results |
| --- | --- | --- | --- | --- | --- |
| – | inactive | inactive | 1.7 | O=C(Nc1nc(-c2ccc(O)cc2)cs1)C1(c2ccc3c(c2)OC(F)(F)O3)CC1 | – |
| 3.39 | – | – | – | COc1ccc(NC(=O)c2cc(-c3sc(NC(=O)C(C)(C)C)nc3C)n(-c3ccc(Br)cc3)n2)cc1 | – |
| > 100 | – | – | – | Cc1cc(C)c2cc(C#N)c(NCCNC(=O)c3ccccc3)nc2c1 | – |
| 3.02 | – | – | – | C=CCc1cc(-c2sc(NC(=O)C(C)(C)C)nc2C)nn1C(=O)Nc1ccccc1 | – |
| – | inactive | inactive | 2.3 | Cc1sc(NC(=O)C2(c3ccc4c(c3)OCO4)CC2)nc1-c1cccc(Cl)c1 | – |
| – | inactive | inactive | 1.3 | O=C(Nc1nc(-c2cccc(O)c2)cs1)C1(c2ccc3c(c2)OC(F)(F)O3)CC1 | – |
| > 5.01 | inactive | inactive | > 5 | CC(=O)Nc1ccc(-c2csc(NC(=O)C3(c4ccc5c(c4)OCO5)CC3)n2)cc1 | – |
| 0.708 | – | – | – | COc1ccc(Cl)cc1Nc1nc(-c2sc(NC(=O)C(C)(C)C)nc2C)cs1 | – |
| 100 | – | – | – | Cc1cc(C)c2cc(C#N)c(N3CCN(C(=O)c4cccnc4)CC3)nc2c1 | – |
| 0.759 | – | – | – | Cc1nc(NC(=O)C(C)(C)C)sc1-c1cc(Cc2ccccc2)n(C(=O)NCc2ccccc2)n1 | – |
| – | inactive | inactive | 5.4 | Cc1sc(NC(=O)C2(c3ccc4c(c3)OC(F)(F)O4)CC2)nc1-c1cccc(Cl)c1 | – |
| – | inactive | inactive | 2.9 | O=C(Nc1nc(-c2ccc(Cl)cc2)cs1)C1(c2ccc3c(c2)OCO3)CC1 | – |
| – | inactive | inactive | 2.9 | Cc1sc(NC(=O)C2(c3ccc4c(c3)OCO4)CC2)nc1-c1ccc(C(=O)O)cc1 | – |
| – | inactive | inactive | – | CC(=O)c1sc(NC(=O)C2(c3ccc4c(c3)OCO4)CC2)nc1C | – |
| 100 | – | – | – | CCN(C(C)=O)C1CCN(c2nc(-c3ccccn3)nc3c2CN(Cc2ccc(Cl)cc2)CC3)C1 (centres undefined) | – |
| 100 | – | – | – | CN(C)CCN1CCN(c2nc(-c3ccccn3)nc3c2CN(C(=O)c2ccccc2)CC3)CC1 | – |
| – | inactive | inactive | 1.6 | Cc1sc(NC(=O)C2(c3ccc4c(c3)OCO4)CC2)nc1-c1ccccc1 | – |
| – | inactive | inactive | 8.2 | O=C(Nc1nc(-c2cccc(Cl)c2)cs1)C1(c2ccc3c(c2)OCO3)CC1 | – |
| 100 | – | – | – | CN1CCN(CCCNc2nc(-c3ccncc3)nc3c2CN(Cc2ccccc2)CC3)CC1 | – |
| – | – | inactive | 2.2 | O=C(Nc1cccc2cccnc12)C1(c2ccc3c(c2)OCO3)CC1 | Activity [6]: 50% |
| – | inactive | inactive | 3.8 | Cc1sc(NC(=O)C2(c3ccc4c(c3)OC(F)(F)O4)CC2)nc1-c1ccc(Br)cc1 | – |
| 100 | – | – | – | COc1cccc(C(=O)N2CCN(c3nc4cc(C)cc(C)c4cc3C#N)CC2)c1 | – |
| – | – | inactive | 2.3 | O=C(Nc1nc(-c2cccc(O)c2)cs1)C1(c2ccc3c(c2)OCO3)CC1 | Activity [6]: 50% |
| – | – | inactive | 1.2 | Cc1sc(NC(=O)C2(c3ccc4c(c3)OCO4)CC2)nc1-c1cccc(O)c1 | Activity [6]: 50% |
| > 100 | – | – | – | CN1CCN(CCCNc2nc(-c3cccnc3)nc3c2CN(Cc2ccccc2)CC3)CC1 | – |
